In PubChem BioAssay AID2727 (Broad Institute, 2010):
The other results are listed elsewhere or left out. A number with no mark means an inactive call. Active and inactive are the calls of the source.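 The calls were made as follows: active = inhibition above about 80% in every replicate, not just on average (limit read from the data); inconclusive = at least half of replicates past the limit, but not all; inactive = fewer than half of replicates past the limit.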

Experiment: luminescence decrease in constitutive quorum sensing strain – strain BB721, luminescence readout, counter-screen for LuxS inhibitor project, confirmation (AID 2727)
Conditions: Vibrio harveyi BB721 luminescence, 9 h; at 7.5 µM; hits give high values
Summary of the method: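 Times: compound exposure of bacteria for 9 h at 30 °C; System: Vibrio harveyi strain BB721 with quorum sensing permanently switched on; Quantity: starting culture density OD600 0.0005; Read-out: luminescence reduction; Buffer or medium: AB bacterial medium; Dosing: 45 nL per well from 10 mM compound stock.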

Row | SMILES | inhibition
1 | O=C(COC(=O)C1CCCCC1)Nc1ccc([N+](=O)[O-])cc1 | 93.7% (active)
2 | CC(CNc1ccc([N+](=O)[O-])cc1)NC(=O)c1ccccc1Br (stereo not drawn) | -4.57%
3 | Cc1ccsc1C(=O)OCC(=O)c1cc2ccccc2o1 | 95.1% (active)
4 | CN(Cc1cnccn1)C(=O)c1cc(COc2cccc(C(F)(F)F)c2)on1 | 96% (active)
5 | Cc1ccccc1NC(=O)CCOc1ccccc1 | 90.7% (active)
6 | COC(=O)c1ccc(SCc2ccccc2)nc1 | 96.4% (active)
7 | S=C(NCc1ccc(Cl)cc1)NC1CCCCC1 | 94.1% (active)
8 | O=C(Cn1cnc2ccccc2c1=O)Nc1cccc(S(=O)(=O)N2CCCCC2)c1 | 85.6% (active)
9 | O=C(COc1ncnc2ccccc12)NC(=O)NCc1ccccc1 | 95.7% (active)
10 | CC(C)(C)c1ccc(OC2=CS(=O)(=O)c3ccccc32)cc1 | 92.5% (active)
11 | Cc1ccc(Oc2cnn(-c3ccccc3)c(=O)c2Br)cc1 | 99.2% (active)
12 | Cc1ccc(Cc2nc(-c3cccc(C)c3)no2)cc1 | 92.5% (active)
13 | COc1ccc(/C(N)=N/OC(=O)Cc2ccccc2)cc1 | 93.6% (active)
14 | O=S(=O)(Nc1cccc(Oc2ccc(Cl)cc2)n1)c1ccc(F)cc1 | 99.6% (active)
15 | Cc1ccc(NC(=O)C2CC2c2ccccc2)cc1 (stereo not drawn) | 94.8% (active)
16 | O=C(/C=C/c1ccc2c(c1)OCO2)NCc1ccc(F)cc1 | 94% (active)
17 | O=C(Nc1ccc(F)c(Cl)c1)C1CCN(S(=O)(=O)c2cccnc2)CC1 | 97.7% (active)

Row | SMILES | inhibition
18 | Cc1cccc(CSc2ccc(-c3cccs3)nn2)c1 | 94.7% (active)
19 | O=C(c1cc(-c2cccc(O)c2)on1)N1CCc2ccccc2C1 | 93.6% (active)
20 | Cc1cc(CN(C)C(=O)c2cc(COc3ccc(C)c(C)c3)on2)n[nH]1 | 96% (active)
21 | Cc1ccccc1C(=O)Nc1ccc(N2CCCCCC2)cc1 | 91.4% (active)
22 | CCOC(=O)c1nn(-c2cccc(C)c2)cc1C(=O)c1ccccc1 | 87.7% (active)
23 | N/C(=N\OC(=O)CCc1ccccc1)c1cccnc1 | 91.1% (active)
24 | COC(=O)C1CCN(C(=O)c2ccc3oc(Cc4ccc(Cl)cc4)nc3c2)CC1 | 95.6% (active)
25 | O=C(/C=C/c1ccc2c(c1)OCCO2)c1ccc(O)cc1 | 93.3% (active)
26 | Cc1cc(C(=O)OCC(=O)Nc2ccc(F)c(F)c2)c(C)o1 | 97.5% (active)
27 | O=C1COc2ccc(S(=O)(=O)Nc3ccc(OC(F)(F)F)cc3)cc2N1 | 96.7% (active)
28 | CCOc1ccc(/C=N/NC(N)=S)cc1 | 92.7% (active)
29 | CC(=O)c1cccc(OCc2cc(C(=O)NC(C)Cc3cccnc3)no2)c1 (stereo not drawn) | 92.4% (active)
30 | O=C(CCC(=O)c1cccs1)Nc1nc2ccccc2s1 | 97.5% (active)
31 | Cc1nn(CC(=O)Nc2ccc(F)cc2)c(=O)c2ccccc12 | 98.5% (active)
32 | COc1cccc(NC(=O)NCc2ccc(F)cc2)c1 | 94.6% (active)
33 | Cc1ccc(NS(=O)(=O)c2ccc3c(c2)NC(=O)CO3)cc1 | 92% (active)
